What was measured:
[1] = Stability in human plasma assessed as half life at 100 uM by LC-HRMS analysis; type: ADME, cell-free
Method in brief: (§1)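 Peptides at 100 μM initial concentration in human plasma/PBS (1:2 v/v), incubated at 37 °C for up to 48 h (sampled at 10 min, 30 min, 1, 2, 6, 24, 48 h); intact peptide and fragments analysed by LC-HRMS. Values are means ± SEM from three independent experiments.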

[2] = Stability in human plasma assessed as percentage intact peptide at 100 uM incubated for 1 hr by LC-HRMS analysis; type: ADME, cell-free; conditions: read-out: Stability; method in brief: as §1
[3] = Stability in human plasma assessed as percentage intact peptide at 100 uM incubated for 24 hrs by LC-HRMS analysis; type: ADME, cell-free; conditions: read-out: Stability; method in brief: as §1
[4] = Stability in human plasma assessed as percentage intact peptide at 100 uM incubated for 10 mins by LC-HRMS analysis; type: ADME, cell-free; conditions: read-out: Stability; method in brief: as §1
[5] = Stability in human plasma assessed as percentage intact peptide at 100 uM incubated for 48 hrs by LC-HRMS analysis; type: ADME, cell-free; conditions: read-out: Stability; method in brief: as §1
[6] = Stability in human plasma assessed as percentage intact peptide at 100 uM incubated for 30 mins by LC-HRMS analysis; type: ADME, cell-free; conditions: read-out: Stability; method in brief: as §1
[7] = Stability in human plasma assessed as percentage intact peptide at 100 uM incubated for 2 hrs by LC-HRMS analysis; type: ADME, cell-free; conditions: read-out: Stability; method in brief: as §1
[8] = molecular target: Neurotensin receptor type 1 (Homo sapiens, UniProt P30989); assay: Displacement of [3H]UR-MK300 from human NSTR1 in HT-29 cells incubated for 2 hrs by liquid scintillation counter; type: cell-based
[9] = Stability in human plasma assessed as percentage intact peptide at 100 uM incubated for 6 hrs by LC-HRMS analysis; type: ADME, cell-free; conditions: read-out: Stability; method in brief: as §1

Chain of Neurotensin receptor type 1 (P30989 whole entry): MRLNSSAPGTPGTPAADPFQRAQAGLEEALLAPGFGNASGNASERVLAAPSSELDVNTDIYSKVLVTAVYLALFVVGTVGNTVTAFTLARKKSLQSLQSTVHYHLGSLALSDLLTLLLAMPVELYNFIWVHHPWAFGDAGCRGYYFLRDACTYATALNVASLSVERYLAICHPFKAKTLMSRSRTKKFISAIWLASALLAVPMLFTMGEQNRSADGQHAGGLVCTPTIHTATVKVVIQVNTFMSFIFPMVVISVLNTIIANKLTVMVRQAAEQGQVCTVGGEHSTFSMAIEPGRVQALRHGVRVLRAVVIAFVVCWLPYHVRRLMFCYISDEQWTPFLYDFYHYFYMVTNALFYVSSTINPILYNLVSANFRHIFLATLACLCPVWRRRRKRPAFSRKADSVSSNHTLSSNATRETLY

CC[C@H](C)[C@H](NC(=O)[C@H](Cc1ccc(O)cc1)NC(=O)[C@@H]1CCCN1C(=O)[C@H](CCCNC(=N)N)NC(=O)[C@@H](N)CCCNC(=N)N)C(=O)N[C@@H](CC(C)C)C(=O)O
half-life at 100 µM [1]: < 0.0833 h
remaining at 1 h, 100 µM [2]: < 1%
remaining at 24 h, 100 µM [3]: < 1%
remaining at 10 min, 100 µM [4]: 23.1%
remaining at 48 h, 100 µM [5]: < 1%

CC[C@H](C)[C@@H](C(=O)N[C@@H](CC(C)C)C(=O)O)N(C)C(=O)[C@H](Cc1ccc(O)cc1)NC(=O)[C@@H]1CCCN1C(=O)[C@H](CCCNC(=N)N)NC(=O)[C@@H](N)CCCNC(=N)N
remaining at 1 h, 100 µM [2]: < 1%
remaining at 0.5 h, 100 µM [6]: < 1%
remaining at 10 min, 100 µM [4]: 2.6%
remaining at 2 h, 100 µM [7]: < 1%

CC[C@H](C)[C@H](NC(=O)[C@H](Cc1ccc(O)cc1)N(C)C(=O)[C@@H]1CCCN1C(=O)[C@H](CCCNC(=N)N)NC(=O)[C@@H](N)CCCNC(=N)N)C(=O)N[C@@H](CC(C)C)C(=O)O
remaining at 1 h, 100 µM [2]: < 1%
remaining at 0.5 h, 100 µM [6]: < 1%
remaining at 10 min, 100 µM [4]: 22.9%
remaining at 2 h, 100 µM [7]: < 1%

CC(C)C[C@H](NC(=O)[C@@H](NC(=O)[C@H](Cc1ccc(O)cc1)NC(=O)[C@@H]1CCCN1C(=O)[C@H](CCCNC(=N)N)NC(=O)[C@@H](N)CCCNC(=N)N)C(C)(C)C)C(=O)O.O=C(O)C(F)(F)F.O=C(O)C(F)(F)F.O=C(O)C(F)(F)F
half-life at 100 µM [1]: < 0.0833 h
remaining at 1 h, 100 µM [2]: < 1%
remaining at 24 h, 100 µM [3]: < 1%
remaining at 10 min, 100 µM [4]: 10.8%
remaining at 48 h, 100 µM [5]: < 1%

CC[C@H](C)[C@H](NC(=O)[C@H](Cc1ccc(O)cc1)NC(=O)[C@@H]1CCCN1C(=O)[C@H](CCCNC(=N)N)NC(=O)[C@@H](N)CCCNC(=N)N)C(=O)N(C)[C@@H](CC(C)C)C(=O)O
remaining at 1 h, 100 µM [2]: < 1%
remaining at 0.5 h, 100 µM [6]: < 1%
remaining at 10 min, 100 µM [4]: 39.9%
remaining at 2 h, 100 µM [7]: < 1%

CC[C@H](C)[C@H](NC(=O)[C@H](Cc1ccc(O)cc1)NC(=O)[C@@H]1CCCN1C(=O)[C@H](CCCNC(=N)N)N(C)C(=O)[C@@H](N)CCCNC(=N)N)C(=O)N[C@@H](CC(C)C)C(=O)O
remaining at 1 h, 100 µM [2]: 83.7%
remaining at 0.5 h, 100 µM [6]: 93.6%
remaining at 10 min, 100 µM [4]: > 99%
remaining at 2 h, 100 µM [7]: 66.4%

CC(C)C[C@H](NC(=O)[C@@H](NC(=O)[C@H](Cc1ccc(O)cc1)NC(=O)[C@@H]1CCCN1C(=O)[C@H](CCCNC(=N)N)N(C)C(=O)[C@@H](N)CCCNC(=N)N)C(C)(C)C)C(=O)O.O=C(O)C(F)(F)F.O=C(O)C(F)(F)F.O=C(O)C(F)(F)F
Ki [8]: 1.6 nM
half-life at 100 µM [1]: > 48 h
remaining at 1 h, 100 µM [2]: > 99%
remaining at 24 h, 100 µM [3]: > 99%
remaining at 6 h, 100 µM [9]: > 99%
remaining at 48 h, 100 µM [5]: > 99%

CCC(=O)N[C@@H](CCCNC(=N)N)C(=O)N[C@@H](CCCNC(=N)N)C(=O)N1CCC[C@H]1C(=O)N[C@@H](Cc1ccc(O)cc1)C(=O)N[C@H](C(=O)N[C@@H](CC(C)C)C(=O)O)[C@@H](C)CC.O=C(O)C(F)(F)F.O=C(O)C(F)(F)F
half-life at 100 µM [1]: 1 to 2 h
remaining at 1 h, 100 µM [2]: 71.8%
remaining at 0.5 h, 100 µM [6]: 84%
remaining at 10 min, 100 µM [4]: > 99%

CCC(=O)N[C@@H](CCCNC(=N)N)C(=O)N[C@@H](CCCNC(=N)N)C(=O)N1CCC[C@H]1C(=O)N[C@@H](Cc1ccc(O)cc1)C(=O)N[C@H](C(=O)N[C@@H](CC(C)C)C(=O)O)C(C)(C)C
Ki [8]: 18 nM
remaining at 1 h, 100 µM [2]: > 99%
remaining at 24 h, 100 µM [3]: > 99%
remaining at 6 h, 100 µM [9]: > 99%
remaining at 48 h, 100 µM [5]: 92.5%

CN[C@@H](CCCNC(=N)N)C(=O)N[C@@H](CCCNC(=N)N)C(=O)N1CCC[C@H]1C(=O)N[C@@H](Cc1ccc(O)cc1)C(=O)N[C@H](C(=O)N[C@@H](CC(C)C)C(=O)O)C(C)(C)C.O=C(O)C(F)(F)F.O=C(O)C(F)(F)F.O=C(O)C(F)(F)F
Ki [8]: 0.88 nM
half-life at 100 µM [1]: > 48 h
remaining at 1 h, 100 µM [2]: > 99%
remaining at 24 h, 100 µM [3]: 98.3%
remaining at 6 h, 100 µM [9]: > 99%
remaining at 48 h, 100 µM [5]: 86.8%

CC[C@H](C)[C@H](NC(=O)[C@H](Cc1ccc(O)cc1)NC(=O)[C@@H]1CCCN1C(=O)[C@H](CCCNC(=N)N)NC(=O)[C@H](CCCNC(=N)N)NC)C(=O)N[C@@H](CC(C)C)C(=O)O.O=C(O)C(F)(F)F.O=C(O)C(F)(F)F.O=C(O)C(F)(F)F
Ki [8]: 0.223 nM
half-life at 100 µM [1]: < 5 h
remaining at 1 h, 100 µM [2]: 79.7%
remaining at 0.5 h, 100 µM [6]: 88.2%
remaining at 10 min, 100 µM [4]: 92.1%
remaining at 2 h, 100 µM [7]: 70.8%

From ChEMBL document CHEMBL4304768, “Modifications at Arg and Ile Give Neurotensin(8-13) Derivatives with High Stability and Retained NTS1 Receptor Affinity” (ACS Med Chem Lett, 2019)
